The target in assay [1] is T1, Substance-K receptor (Rattus norvegicus, UniProt P16610).
T1 sequence (P16610 whole entry): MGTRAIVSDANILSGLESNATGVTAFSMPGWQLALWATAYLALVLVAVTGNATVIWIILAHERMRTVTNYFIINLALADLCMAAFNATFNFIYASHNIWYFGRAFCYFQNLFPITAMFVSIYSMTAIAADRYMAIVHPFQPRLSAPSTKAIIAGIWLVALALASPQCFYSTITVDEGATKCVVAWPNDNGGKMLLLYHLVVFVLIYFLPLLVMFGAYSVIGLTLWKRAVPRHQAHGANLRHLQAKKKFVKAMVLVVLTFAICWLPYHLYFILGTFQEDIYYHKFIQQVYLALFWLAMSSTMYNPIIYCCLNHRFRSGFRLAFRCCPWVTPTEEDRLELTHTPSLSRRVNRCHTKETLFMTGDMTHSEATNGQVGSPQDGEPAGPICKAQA
Kind of assay: Effective concentration to activate Tachykinin receptor 2 in rat vas deferens (RVD).

Assay [2] addresses T2, Neuromedin-K receptor (Rattus norvegicus, UniProt P16177).
T2 sequence (P16177 whole entry): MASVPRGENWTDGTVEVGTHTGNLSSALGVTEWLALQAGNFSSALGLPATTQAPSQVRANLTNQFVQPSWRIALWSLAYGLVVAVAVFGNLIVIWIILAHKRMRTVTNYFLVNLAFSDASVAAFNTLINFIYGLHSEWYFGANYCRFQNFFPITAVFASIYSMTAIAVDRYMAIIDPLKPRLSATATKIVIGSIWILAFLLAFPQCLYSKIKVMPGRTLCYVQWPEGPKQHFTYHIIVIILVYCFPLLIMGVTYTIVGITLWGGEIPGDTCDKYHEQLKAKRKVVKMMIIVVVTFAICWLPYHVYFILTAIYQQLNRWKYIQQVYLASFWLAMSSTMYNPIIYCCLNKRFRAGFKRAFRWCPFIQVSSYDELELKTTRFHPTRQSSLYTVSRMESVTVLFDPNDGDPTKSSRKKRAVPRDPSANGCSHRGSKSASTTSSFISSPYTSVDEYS
Kind of assay: Effective concentration to activate Tachykinin receptor 3 in rat portal vein (RPV). The procedure, abridged: (§1)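 Portal vein from rat killed by decapitation, mounted in a bath at 37 °C under about 0.5 g tension and equilibrated for 1 h. Peptides were then added at 20 min intervals to avoid receptor desensitization, and contractile responses were recorded.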

Another assay concerns the target Substance-P receptor (Cavia porcellus, UniProt P30547). Kind of assay: Effective concentration to activate Tachykinin receptor 1 in guinea pig ileum(GPI). It is filed as tissue-based.
Assay [3] addresses T2, Neuromedin-K receptor. Kind of assay: Effective concentration to activate Tachykinin receptor 3 in rat portal vein(RPV). The procedure, abridged:
as §1

The target in assay [4] is T1, Substance-K receptor. The experiment in a line: Effective concentration to activate Tachykinin receptor 2 in rat vas deferens(RVD).

pEC50: −log10 of the molar value. Starred links: 1 amine or outer side, 2 acyl side, 3 side chain; linkers in the order of their positions; H or OH if unused. Positions of bridges follow the written chain, without caps; N, C: chain ends. Non-standard residues stand in square brackets, D forms with d. Residues, ends and D or L forms follow the SMILES beside them. *: point of attachment. N(6-aminohexyl)Gly = O=C(CN(CCCCCCN[*:3])[*:1])[*:2]; NGly(3-aminopropyl) = O=C(CN(CCCN[*:3])[*:1])[*:2]; N(2-Aminoethyl)Gly = O=C(CN(CCN[*:3])[*:1])[*:2]; Adipoyl = O=C(CCCCC(=O)[*:2])[*:1]; Glutaryl = O=C(CCCC(=O)[*:2])[*:1]; X2 = CC(=O)NCCCN(CC(=O)[*:2])[*:1]; Gly(N(CH2)3NH2) = NCCCNCC(=O)O; Suc = O=C(CCC(=O)[*:2])[*:1]; X1 = CNC(=O)CCCCC(=O)*

One may read the pEC50 as the negative decadic logarithm of the EC50, by convention in mol/L. A higher pEC50 goes with a low EC50.

Sequence of Substance-P receptor (P30547 whole entry): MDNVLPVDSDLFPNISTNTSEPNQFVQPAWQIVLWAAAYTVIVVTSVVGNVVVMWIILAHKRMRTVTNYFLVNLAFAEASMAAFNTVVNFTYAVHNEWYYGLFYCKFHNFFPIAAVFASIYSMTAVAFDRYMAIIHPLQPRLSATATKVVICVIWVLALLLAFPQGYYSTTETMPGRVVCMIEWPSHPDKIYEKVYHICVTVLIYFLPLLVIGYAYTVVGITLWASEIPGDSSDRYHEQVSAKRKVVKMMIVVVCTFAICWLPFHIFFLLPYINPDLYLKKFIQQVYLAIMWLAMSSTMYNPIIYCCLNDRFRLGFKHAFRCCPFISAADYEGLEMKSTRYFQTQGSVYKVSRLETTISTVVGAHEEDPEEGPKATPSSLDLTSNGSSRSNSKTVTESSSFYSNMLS

Take `CSCC[C@H](NC(=O)[C@H](CC(C)C)NC(=O)CN(CCCN)C(=O)[C@H](Cc1ccccc1)NC(=O)[C@H](Cc1ccccc1)NC(=O)[C@H](CCCNC(=N)N)NC(C)=O)C(N)=O` (Ac-RFF[Gly(N(CH2)3NH2)]LM-NH2): the pEC50 on Substance-K receptor [1] is under 4.00; on Neuromedin-K receptor [2], 5.70; on Substance-P receptor, 6.52.

Consider `CSCC[C@H](NC(=O)[C@H](CC(C)C)NC(=O)CN1CCNC(=O)CCC(=O)NCC(=O)N[C@@H](CCCN=C(N)N)C(=O)N[C@@H](Cc2ccccc2)C(=O)N[C@@H](Cc2ccccc2)C1=O)C(N)=O` (GRFF[N(2-Aminoethyl)Gly]LM-NH2; linker N-5 via Suc), for which the negative logarithm of the EC50 (pEC50) is under 4.30 at Substance-K receptor [1], under 5.00 at Neuromedin-K receptor [2] and under 5.00 at Substance-P receptor.

On to `CSCC[C@H](NC(=O)[C@H](CC(C)C)NC(=O)CN1CCNC(=O)CCC(=O)N[C@@H](CCCNC(=N)N)C(=O)N[C@@H](Cc2ccccc2)C(=O)N[C@@H](Cc2ccccc2)C1=O)C(N)=O` (RFF[N(2-Aminoethyl)Gly]LM-NH2; linker N-4 via Suc), for which the pEC50 on Substance-K receptor [1] is under 4.30; at Neuromedin-K receptor [2], under 5.00; at Substance-P receptor, 5.40.

Regarding `CSCC[C@H](NC(=O)[C@H](CC(C)C)NC(=O)CN1CCCCCCNC(=O)CCCC(=O)N[C@@H](CCCN=C(N)N)C(=O)N[C@@H](Cc2ccccc2)C(=O)N[C@@H](Cc2ccccc2)C1=O)C(N)=O` (RFF[N(6-aminohexyl)Gly]LM-NH2; linker N-4 via Glutaryl), the pEC50 at Substance-K receptor [1] is under 4.30; at Neuromedin-K receptor [2] it was 6.00; on Substance-P receptor it was 7.22.

`CSCC[C@H](NC(=O)[C@H](CC(C)C)NC(=O)CN1CCCCCCNC(=O)CCC(=O)N[C@@H](CCCN=C(N)N)C(=O)N[C@@H](Cc2ccccc2)C(=O)N[C@@H](Cc2ccccc2)C1=O)C(N)=O` (RFF[N(6-aminohexyl)Gly]LM-NH2; linker N-4 via Suc): the pEC50 is under 4.30 on Substance-K receptor [1], 6.00 on Neuromedin-K receptor [2] and 6.80 on Substance-P receptor.

`CSCC[C@H](NC(=O)[C@H](CC(C)C)NC(=O)CN1CCCNC(=O)CCCCC(=O)N[C@@H](CCCN=C(N)N)C(=O)N[C@@H](Cc2ccccc2)C(=O)N[C@@H](Cc2ccccc2)C1=O)C(N)=O` (RFF[NGly(3-aminopropyl)]LM-NH2; linker N-4 via Adipoyl): the pEC50 at Substance-K receptor [1] is under 3.70; at Neuromedin-K receptor [2] it was under 5.00; on Substance-P receptor, 8.30.

As for `CSCC[C@H](NC(=O)[C@H](CC(C)C)NC(=O)CN1CCCNC(=O)CCCC(=O)N[C@@H](CCCN=C(N)N)C(=O)N[C@@H](Cc2ccccc2)C(=O)N[C@@H](Cc2ccccc2)C1=O)C(N)=O` (RFF[NGly(3-aminopropyl)]LM-NH2; linker N-4 via Glutaryl), the pEC50 on Substance-K receptor [1] was under 4.30; at Neuromedin-K receptor [2], under 5.00; on Substance-P receptor, 7.96.

Regarding `CSCC[C@H](NC(=O)[C@H](CC(C)C)NC(=O)CN1CCCNC(=O)CCC(=O)N[C@@H](CCCN=C(N)N)C(=O)N[C@@H](Cc2ccccc2)C(=O)N[C@@H](Cc2ccccc2)C1=O)C(N)=O` (RFF[NGly(3-aminopropyl)]LM-NH2; linker N-4 via Suc), the results for the pEC50 at Substance-K receptor [1], on Neuromedin-K receptor [2] and on Substance-P receptor were under 4.30, under 5.00 and 6.74, respectively.

`CNC(=O)CCCCC(=O)N[C@@H](CCCNC(=N)N)C(=O)N[C@@H](Cc1ccccc1)C(=O)N[C@@H](Cc1ccccc1)C(=O)N(CCCNC(C)=O)CC(=O)N[C@@H](CC(C)C)C(=O)N[C@@H](CCSC)C(N)=O` (X1-RFF[X2]LM-NH2): the pEC50 on Neuromedin-K receptor [3] is 5.70; on Substance-K receptor [4], under 4.00; on Substance-P receptor it was 6.40.

Consider `CSCC[C@H](NC(=O)[C@H](CC(C)C)NC(=O)CNC(=O)[C@H](Cc1ccccc1)N(C)C(=O)[C@H](Cc1ccccc1)NC(=O)[C@H](CC(=O)O)NC(=O)CCC(=O)O)C(N)=O` [SENKTIDE], for which the figures for the pEC50 on Substance-K receptor [1] and on Substance-P receptor were under 3.70 and 4.46, respectively.

Take Ac-RFFPLM-NH2: the pEC50 on Substance-K receptor [1] was under 3.70; at Neuromedin-K receptor [3], under 4.30; at Substance-P receptor it was 8.52.

The values are drawn from ChEMBL document CHEMBL1129266, “Synthesis and biological activity of NK-1 selective, N-backbone cyclic analogs of the C-terminal hexapeptide of substance P” (J Med Chem, 1996).
